Reference: ChEMBL document CHEMBL1687899, “Structure-activity relationships in nucleotide oligomerization domain 1 (Nod1) agonistic γ-glutamyldiaminopimelic acid derivatives” (J Med Chem, 2011)

Target: T1, Nucleotide-binding oligomerization domain-containing protein 1 (Homo sapiens, UniProt Q9Y239)
T1 sequence (Q9Y239 whole entry): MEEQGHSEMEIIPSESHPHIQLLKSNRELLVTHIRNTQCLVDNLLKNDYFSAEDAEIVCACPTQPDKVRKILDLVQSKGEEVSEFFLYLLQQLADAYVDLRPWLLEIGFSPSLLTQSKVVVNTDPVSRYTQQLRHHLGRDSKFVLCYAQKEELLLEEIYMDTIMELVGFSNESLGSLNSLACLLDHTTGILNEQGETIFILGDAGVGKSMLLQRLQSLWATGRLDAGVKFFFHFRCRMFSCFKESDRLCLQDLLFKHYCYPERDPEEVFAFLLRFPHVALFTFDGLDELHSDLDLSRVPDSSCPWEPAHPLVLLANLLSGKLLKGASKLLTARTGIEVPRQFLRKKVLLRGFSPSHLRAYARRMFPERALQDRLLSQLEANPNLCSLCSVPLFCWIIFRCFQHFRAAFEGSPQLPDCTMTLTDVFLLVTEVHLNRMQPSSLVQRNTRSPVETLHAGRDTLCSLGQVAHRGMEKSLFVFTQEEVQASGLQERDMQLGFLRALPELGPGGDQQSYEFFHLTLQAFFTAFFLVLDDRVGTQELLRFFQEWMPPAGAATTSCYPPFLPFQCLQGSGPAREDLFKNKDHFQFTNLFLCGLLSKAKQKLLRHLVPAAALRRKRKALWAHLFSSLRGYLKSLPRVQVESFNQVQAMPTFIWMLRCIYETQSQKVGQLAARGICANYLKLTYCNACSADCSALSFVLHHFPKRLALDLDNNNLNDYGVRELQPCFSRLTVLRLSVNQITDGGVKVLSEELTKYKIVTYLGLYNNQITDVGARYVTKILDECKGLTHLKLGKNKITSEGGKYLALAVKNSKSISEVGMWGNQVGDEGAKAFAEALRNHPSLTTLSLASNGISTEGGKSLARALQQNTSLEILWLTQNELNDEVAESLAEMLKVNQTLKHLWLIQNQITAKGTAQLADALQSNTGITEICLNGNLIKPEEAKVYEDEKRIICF
Assay: Agonist activity at human NOD-1 expressed in human HEK293 cells assessed as NF-kappaB induction by spectrophotometric analysis
Assay type: functional, cell-based
How it was run: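 HEK-Blue cells (HEK293 stably transfected with human Nod1 and an NF-κB/AP-1-inducible secreted alkaline phosphatase reporter) were kept in selection medium with zeocin and normocin. Cells at ~10^5 cells/mL were grown to confluency and then given graded compound concentrations. Supernatant sAP was read spectrophotometrically at 620 nm with an alkaline phosphatase-specific chromogen.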

Row | Compound | EC50
1 | CCCCCCCCCCCC(=O)NC(CCCC(NC(=O)CC[C@@H](NC(=O)CCCCCCCCCCC)C(=O)O)C(=O)O)C(=O)O (stereo partly specified) | 0.58 nM
2 | CCCCCCCCCCCC(=O)N[C@H](CCC(=O)NC(CCCC(NC(=N)N)C(=O)O)C(=O)O)C(=O)O (stereo partly specified) | 0.622 nM
3 | CCCCCCCCCCCOC(=O)[C@@H](CCC(=O)NC(CCCC(N)C(=O)O)C(=O)O)NC(=N)N (stereo partly specified) | 0.238 nM

Molecules with a lower EC50, results first:

Row | EC50 | Compound
4 | 0.145 nM | CCCCCCCCCCCC(=O)N[C@H](CCC(=O)NC(CCCC(N)C(=O)OCC)C(=O)OCC)C(=O)O (stereo partly specified)
5 | 0.066 nM | CCCCCCCCCCCOC(=O)[C@H](N)CCC(=O)NC(CCCC(N)C(=O)O)C(=O)O (stereo partly specified)
6 | 0.12 nM | CCCCCCCCCCCCCCCCN(CCCCCCCCCCCCCCCC)[C@H](CCC(=O)NC(CCCC(N)C(=O)O)C(=O)O)C(=O)O (stereo partly specified)
